System: MCF7
Assay: The compound was tested for antiproliferative activity against MCF-7 human breast cancer cells; In active; call rule not given here
Assay type: functional, cell-based
How it was run: (§1)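 MCF-7 human breast cancer cells, MTT assay. Growth inhibition expressed as % of control absorbance after 6 days incubation. IC50 read graphically as the concentration giving a 50% decrease in cell growth. Mean of three experiments; deviations within ±5%.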

IC50 | SMILES
Not Active | O=C1CC(c2ccccc2)Oc2c1ccc(O)c2O (stereo not drawn)

System: MCF7
Assay: The compound was tested for antiproliferative activity against MCF-7 human breast cancer cells
Assay type: functional, cell-based
How it was run: as §1

SMILES | IC50
COc1ccc(O)c(C(=O)/C=C/c2ccccc2)c1 | 29.2 µM
COc1ccc(C(=O)/C=C/c2ccccc2)c(O)c1 | 26.8 µM
COc1cccc(O)c1C(=O)/C=C/c1ccccc1 | 18.3 µM
O=C(/C=C/c1ccccc1)c1ccc(O)c(O)c1O | 22.2 µM
O=C(/C=C/c1ccccc1)c1ccc(O)cc1O [2',4'-DIHYDROXYCHALCONE] | 16.3 µM
O=C(/C=C/c1ccccc1)c1ccccc1O [2'-HYDROXYCHALCONE] | 28.4 µM
O=c1cc(-c2ccccc2)oc2c(O)c(O)ccc12 [7,8-DIHYDROXYFLAVONE] | 27.5 µM

Other lines, results leading:

IC50 | SMILES
> 60 µM | COc1cc(O)c(C(=O)/C=C/c2ccccc2)c(O)c1
35.7 µM | COc1cccc2c1C(=O)CC(c1ccccc1)O2 (stereo not drawn)
35.7 µM | COc1ccc2c(c1)OC(c1ccccc1)CC2=O (stereo not drawn)
36 µM | COc1cc(OC)c2c(c1)OC(c1ccccc1)CC2=O (stereo not drawn) [DIMETHYLPINOCEMBRIN]
20 µM | COc1cc(O)c(C(=O)/C=C/c2ccccc2)c(OC)c1 [FLAVOKAWAIN B]

— ChEMBL document CHEMBL1133865, “Flavonoids: structural requirements for antiproliferative activity on breast cancer cells” (Bioorg Med Chem Lett, 2001)
